Measured values reported in ChEMBL document CHEMBL4689842, “EUbOPEN Chemogenomics Library wave 1” (2021).

Test system: Fibroblast
Experiment: Multiplex assay against human fibroblast
Assay type: toxicity, cell-based
Outline: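 Cells stained live at seeding with Hoechst33342, BioTracker Green Microtubule Cytoskeleton Dye, MitoTracker Red and Annexin V Alexa Fluor 680 were imaged on a CQ1 microscope at 37°C and 5% CO2 after compound addition. Their classification by CellPathfinder machine-learning gating ran from Hoechst high-intensity objects versus normal cells, to healthy, pyknosed or fragmented nuclei among normal cells, to mitotic or apoptotic among pyknosed cells. Tubulin, mitochondrial-mass and membrane-permeability phenotypes are per cents of healthy-nucleus cells.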

[1] = 12 h, 1 µM, compound concentration 1 uM, replicate 1
[2] = 12 h, 1 µM, compound concentration 1 uM, replicate 2
[3] = 12 h, 10 µM, compound concentration 10 uM, replicate 1
[4] = 12 h, 10 µM, compound concentration 10 uM, replicate 2
[5] = 24 h, 1 µM, compound concentration 1 uM, replicate 1
[6] = 24 h, 1 µM, compound concentration 1 uM, replicate 2
[7] = 24 h, 10 µM, compound concentration 10 uM, replicate 1
[8] = 24 h, 10 µM, compound concentration 10 uM, replicate 2
[9] = 48 h, 1 µM, compound concentration 1 uM, replicate 1
[10] = 48 h, 1 µM, compound concentration 1 uM, replicate 2
[11] = 48 h, 10 µM, compound concentration 10 uM, replicate 1
[12] = 48 h, 10 µM, compound concentration 10 uM, replicate 2

In the case of `CC(C)c1noc(N2CCC(COc3ccc(-c4ccc(S(C)(=O)=O)cc4)nc3)CC2)n1` [GSK-1292263], the “Population Apoptotic (%)” value [1] is reported as 65%, the “Population Fragmented Nuclei (%)” value [1] is reported as 28% and the “Population Healthy Nuclei (%)” value [1] is reported as 45%. The “Population Hoechst High Intensity Objects (%)” value [1] was 12%, the “Population Membrane Permeable-Phenotype (%)” value [1] was 21% and the “Population Mitochondria Different-Phenotype (%)” value [1] was 15%. The “Population Mitotic Cells (%)” value [1] was 34%, the “Population Normal (%)” value [1] was 87% and the “Population Pyknosed Nuclei (%)” value [1] was 25%. For the same compound, the “Population Tubulin-Different-Phenotype (%)” value [1] was 49%, the “Total Cell Count” value [1] was 128 and the “Population Apoptotic (%)” value [2] was 50%. For the same compound, the “Population Fragmented Nuclei (%)” value [2] was 12%, the “Population Healthy Nuclei (%)” value [2] was 85% and the “Population Hoechst High Intensity Objects (%)” value [2] was 2%. For the same compound, the “Population Membrane Permeable-Phenotype (%)” value [2] was 3%, the “Population Mitochondria Different-Phenotype (%)” value [2] was 4% and the “Population Mitotic Cells (%)” value [2] was 50%. For the same compound, the “Population Normal (%)” value [2] was 97%, the “Population Pyknosed Nuclei (%)” value [2] was 2% and the “Population Tubulin-Different-Phenotype (%)” value [2] was 9%. For the same compound, the “Total Cell Count” value [2] was 89, the “Population Apoptotic (%)” value [3] was 52% and the “Population Fragmented Nuclei (%)” value [3] was 21%. The “Population Healthy Nuclei (%)” value [3] was 45%, the “Population Hoechst High Intensity Objects (%)” value [3] was 5% and the “Population Membrane Permeable-Phenotype (%)” value [3] was 24%. The “Population Mitochondria Different-Phenotype (%)” value [3] was 5%, the “Population Mitotic Cells (%)” value [3] was 48% and the “Population Normal (%)” value [3] was 94%. For the same compound, the “Population Pyknosed Nuclei (%)” value [3] was 33%, the “Population Tubulin-Different-Phenotype (%)” value [3] was 49% and the “Total Cell Count” value [3] was 160. The “Population Apoptotic (%)” value [4] was 42%, the “Population Fragmented Nuclei (%)” value [4] was 5% and the “Population Healthy Nuclei (%)” value [4] was 83%. For the same compound, the “Population Membrane Permeable-Phenotype (%)” value [4] was 3%, the “Population Mitochondria Different-Phenotype (%)” value [4] was 10% and the “Population Mitotic Cells (%)” value [4] was 57%. For the same compound, the “Population Pyknosed Nuclei (%)” value [4] was 10%, the “Population Tubulin-Different-Phenotype (%)” value [4] was 15% and the “Total Cell Count” value [4] was 76. For the same compound, the “Population Apoptotic (%)” value [5] was 38%, the “Population Fragmented Nuclei (%)” value [5] was 27% and the “Population Healthy Nuclei (%)” value [5] was 39%. For the same compound, the “Population Hoechst High Intensity Objects (%)” value [5] was 8%, the “Population Membrane Permeable-Phenotype (%)” value [5] was 39% and the “Population Mitochondria Different-Phenotype (%)” value [5] was 12%. For the same compound, the “Population Mitotic Cells (%)” value [5] was 61%, the “Population Normal (%)” value [5] was 91% and the “Population Pyknosed Nuclei (%)” value [5] was 33%. For the same compound, the “Population Tubulin-Different-Phenotype (%)” value [5] was 75%, the “Total Cell Count” value [5] was 112 and the “Population Apoptotic (%)” value [6] was 0%. The “Population Fragmented Nuclei (%)” value [6] was 14%, the “Population Healthy Nuclei (%)” value [6] was 83% and the “Population Hoechst High Intensity Objects (%)” value [6] was 2%. For the same compound, the “Population Membrane Permeable-Phenotype (%)” value [6] was 2%, the “Population Mitochondria Different-Phenotype (%)” value [6] was 10% and the “Population Mitotic Cells (%)” value [6] was 100%. For the same compound, the “Population Normal (%)” value [6] was 97%, the “Population Pyknosed Nuclei (%)” value [6] was 2% and the “Population Tubulin-Different-Phenotype (%)” value [6] was 13%. The “Total Cell Count” value [6] was 103, the “Population Apoptotic (%)” value [7] was 52% and the “Population Fragmented Nuclei (%)” value [7] was 20%. The “Population Healthy Nuclei (%)” value [7] was 45%, the “Population Hoechst High Intensity Objects (%)” value [7] was 10% and the “Population Membrane Permeable-Phenotype (%)” value [7] was 23%. For the same compound, the “Population Mitochondria Different-Phenotype (%)” value [7] was 4%, the “Population Mitotic Cells (%)” value [7] was 47% and the “Population Normal (%)” value [7] was 89%. For the same compound, the “Population Pyknosed Nuclei (%)” value [7] was 34%, the “Population Tubulin-Different-Phenotype (%)” value [7] was 70% and the “Total Cell Count” value [7] was 178. For the same compound, the “Population Apoptotic (%)” value [8] was 36%, the “Population Fragmented Nuclei (%)” value [8] was 7% and the “Population Healthy Nuclei (%)” value [8] was 79%. For the same compound, the “Population Hoechst High Intensity Objects (%)” value [8] was 4%, the “Population Membrane Permeable-Phenotype (%)” value [8] was 7% and the “Population Mitochondria Different-Phenotype (%)” value [8] was 12%. The “Population Mitotic Cells (%)” value [8] was 63%, the “Population Normal (%)” value [8] was 95% and the “Population Pyknosed Nuclei (%)” value [8] was 13%. The “Population Tubulin-Different-Phenotype (%)” value [8] was 7%, the “Total Cell Count” value [8] was 91 and the “Population Apoptotic (%)” value [9] was 35%. For the same compound, the “Population Fragmented Nuclei (%)” value [9] was 29%, the “Population Healthy Nuclei (%)” value [9] was 54% and the “Population Hoechst High Intensity Objects (%)” value [9] was 12%. The “Population Membrane Permeable-Phenotype (%)” value [9] was 33%, the “Population Mitochondria Different-Phenotype (%)” value [9] was 8% and the “Population Mitotic Cells (%)” value [9] was 64%. The “Population Normal (%)” value [9] was 88%, the “Population Pyknosed Nuclei (%)” value [9] was 15% and the “Population Tubulin-Different-Phenotype (%)” value [9] was 50%. The “Total Cell Count” value [9] was 100, the “Population Apoptotic (%)” value [10] was 0% and the “Population Fragmented Nuclei (%)” value [10] was 26%. The “Population Healthy Nuclei (%)” value [10] was 73%, the “Population Hoechst High Intensity Objects (%)” value [10] was 8% and the “Population Membrane Permeable-Phenotype (%)” value [10] was 21%. The “Population Mitochondria Different-Phenotype (%)” value [10] was 2%, the “Population Mitotic Cells (%)” value [10] was 0% and the “Population Normal (%)” value [10] was 91%. For the same compound, the “Population Pyknosed Nuclei (%)” value [10] was 0%, the “Population Tubulin-Different-Phenotype (%)” value [10] was 48% and the “Total Cell Count” value [10] was 70. For the same compound, the “Population Apoptotic (%)” value [11] was 44%, the “Population Fragmented Nuclei (%)” value [11] was 27% and the “Population Healthy Nuclei (%)” value [11] was 54%. The “Population Hoechst High Intensity Objects (%)” value [11] was 14%, the “Population Membrane Permeable-Phenotype (%)” value [11] was 29% and the “Population Mitochondria Different-Phenotype (%)” value [11] was 4%. For the same compound, the “Population Mitotic Cells (%)” value [11] was 55%, the “Population Normal (%)” value [11] was 85% and the “Population Pyknosed Nuclei (%)” value [11] was 18%. The “Population Tubulin-Different-Phenotype (%)” value [11] was 69%, the “Total Cell Count” value [11] was 184 and the “Population Apoptotic (%)” value [12] was 66%. For the same compound, the “Population Fragmented Nuclei (%)” value [12] was 21%, the “Population Healthy Nuclei (%)” value [12] was 74% and the “Population Hoechst High Intensity Objects (%)” value [12] was 9%. For the same compound, the “Population Membrane Permeable-Phenotype (%)” value [12] was 28%, the “Population Mitochondria Different-Phenotype (%)” value [12] was 0% and the “Population Mitotic Cells (%)” value [12] was 33%. The “Population Normal (%)” value [12] was 90%, the “Population Pyknosed Nuclei (%)” value [12] was 4% and the “Population Tubulin-Different-Phenotype (%)” value [12] was 59%. For the same compound, the “Total Cell Count” value [12] was 77.
